From ChEMBL document CHEMBL5346944, “Development of a 2,4-Diaminothiazole Series for the Treatment of Human African Trypanosomiasis Highlights the Importance of Static-Cidal Screening of Analogues” (J Med Chem, 2023)
Active and inactive are the calls of the source. No cut-off for these calls is given here.

What was measured:
[1] = AUC in NMRI mouse at 10 mg/kg, […] by UPLC-MS/MS analysis; format: ADME, organism-based; design: dose 10 mg/kg; conditions: in vivo
Summary of the method: (§1)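 Female NMRI or HRN mice (n = 3) given a single IP dose of 10 mg kg-1 free base in 5% DMSO/40% PEG400/55% water or 15% solutol/85% water, 10 mL kg-1. Blood sampled at 5, 15, 30 min and 1, 2, 4, 6, 8 h, diluted with two volumes of water, assayed by UPLC-MS/MS. PK parameters derived from the mean blood concentration–time curve.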

Trypanosoma brucei [2] = assay: Antiparasitic activity against bloodstream-form Trypanosoma brucei assessed as static in presence of 5% Co2 at < 5.6 uM incubated for 24 hrs by static-cidal assay; format: functional, organism-based
[3] = Permeability across blood brain barrier in NMRI mouse stage 2 CNS model; format: ADME; conditions: read-out: BBR
Summary of the method: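 Female NMRI mice (n = 3) received a 10 mg kg-1 IV bolus in 15% solutol. At 30 min, under terminal isoflurane anesthesia, blood was taken by cardiac puncture and the brain removed. Both were quantified by UPLC-MS/MS; brain (ng g-1) divided by blood (ng mL-1) per mouse gives the brain:blood ratio.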

[4] = Drug metabolism in mouse liver microsomes assessed as retention time of 4-hydroxycyclohexyl metabolite at 0.5 to 5 uM for 60 mins by LC-MS analysis; format: ADME, Microsome; conditions: 1 h, dose 0.5-5 µM
Summary of the method: (§2)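 Mouse liver microsomes incubated with compound at 0.5 and 5 μM for 60 min. Oxidized metabolites (m/z 354) detected and their retention times recorded by LC–MS.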

[5] = Toxicity in mouse assessed as tolerability at 20 mg/kg, ip; format: organism-based; conditions: in vivo
[6] = Tmax in NMRI mouse at 10 mg/kg, po by UPLC-MS/MS analysis; format: ADME, organism-based; conditions: in vivo
Summary of the method: (§3)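 Oral gavage at 10 mg kg-1 free base in 10% DMSO/40% PEG400/50% water, 5 mL kg-1, to female NMRI mice (n = 3) or Sprague-Dawley rats. Blood drawn at 5, 15, 30 min and 1, 2, 4, 6, 8 h, mixed with two volumes of water, measured by UPLC-MS/MS. Parameters taken from the mean blood concentration–time curve.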

[7] = Fraction unbound in NMRI mouse brain stage 2 CNS model; format: ADME
[8] = Tmax in NMRI mouse at 10 mg/kg, ip by UPLC-MS/MS analysis; format: ADME, organism-based; conditions: in vivo; summary of the method: as §1
[9] = Cmax in HRN mouse at 10 mg/kg, ip by UPLC-MS/MS analysis; format: ADME, organism-based; design: dose 10 mg/kg, route ip; conditions: in vivo; summary of the method: as §1
[10] = Fraction unbound in NMRI mouse; format: ADME
[11] = Cmax in NMRI mouse at 10 mg/kg, ip by UPLC-MS/MS analysis; format: ADME, organism-based; design: dose 10 mg/kg, route ip; conditions: in vivo; summary of the method: as §1
Trypanosoma brucei [12] = assay: Antiparasitic activity against bloodstream-form Trypanosoma brucei assessed as cidal in presence of 5% Co2 at > 5.6 uM incubated for 24 hrs by static-cidal assay; format: functional, organism-based
[13] = Drug metabolism in mouse liver microsomes assessed as retention time of 3-hydroxycyclohexyl metabolite at 0.5 to 5 uM for 60 mins by LC-MS analysis; format: ADME, Microsome; conditions: 1 h, dose 0.5-5 µM; summary of the method: as §2
Trypanosoma brucei [14] = assay: Antiparasitic activity against bloodstream-stage Trypanosoma brucei measured after 73 hrs by resazurin assay; format: functional, organism-based
[15] = test system: Trypanosoma brucei brucei; assay: Antiparasitic activity against Trypanosoma brucei brucei S427 injected in NMRI mouse assessed as cure by measuring reduction in parasitemia at 10 mg/kg, ip twice daily for 4 days measured upto 30 days by stage I efficacy study; format: functional, organism-based; conditions: time 4.0 day
Summary of the method: (§4)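 Female NMRI mice (3–5 per group) infected IP with 1 × 10^4 bloodstream T. b. brucei S427 from cryopreserved stabilate diluted in Hanks' balanced salt solution with glucose. Dosed IP twice daily, days 3–6, in 5% DMSO/40% PEG400/55% water, 10 mL kg-1, prepared fresh daily. Parasitemia followed to day 30; untreated control group of three mice.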

[16] = AUC in HRN mouse at 10 mg/kg, […] by UPLC-MS/MS analysis; format: ADME, organism-based; design: dose 10 mg/kg; conditions: in vivo; summary of the method: as §1
Trypanosoma brucei [17] = assay: Antiparasitic activity against bloodstream-form Trypanosoma brucei in presence of 5% Co2 incubated for 69 hrs followed by resazurin addition further incubated for 4 hrs; format: functional, organism-based
[18] = Tmax in HRN mouse at 10 mg/kg, ip by UPLC-MS/MS analysis; format: ADME, organism-based; conditions: in vivo; summary of the method: as §1
[19] = Selectivity index, ratio of EC50 for human MRC-5 cells to EC50 for bloodstream-form Trypanosoma brucei; format: toxicity; conditions: read-out: Selectivity Index
[20] = Metabolic stability in CD1 mouse liver microsomes assessed as intrinsic clearance by UPLC-MS/MS analysis; format: ADME
Summary of the method: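 Compound at 0.5 μM incubated with female CD1 mouse liver microsomes (0.5 mg mL-1, 50 mM potassium phosphate pH 7.4). Reaction started with excess NADPH. Aliquots taken at 0, 3, 6, 9, 15, 30 min and quenched in acetonitrile with internal standard, then analysed by UPLC-MS/MS.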

[21] = Cmax in NMRI mouse at 10 mg/kg, po by UPLC-MS/MS analysis; format: ADME, organism-based; design: dose 10 mg/kg, route po; conditions: in vivo; summary of the method: as §3
[22] = test system: Trypanosoma brucei brucei; assay: Antiparasitic activity against Trypanosoma brucei brucei S427 injected in NMRI mouse assessed as cure by measuring reduction in parasitemia at 10 mg/kg, ip twice daily for 4 days by stage I efficacy study; format: functional; design: scale not given: the % may be the effect or the level left; conditions: time 4 day; summary of the method: as §4
[23] = AUC in NMRI mouse at 10 mg/kg, po by UPLC-MS/MS analysis; format: ADME, organism-based; design: dose 10 mg/kg, route po; conditions: in vivo; summary of the method: as §3
[24] = Antiproliferative activity against human MRC5 cells in presence of 5% Co2 incubated for 69 hrs followed by resazurin addition further incubated for 4 hrs; format: toxicity, cell-based

- AUC [1]: 66 µg·h/mL
- Kp [3]: 3.3
- Retention_time [4]: 3.43 min
- Tmax [6]: 30 min
- fraction unbound [7]: 0.006
- Tmax [8]: 15 min
- Cmax [9]: 3800 ng/mL
- fraction unbound [10]: 0.0063
- Cmax [11]: 830 ng/mL
- Retention_time [13]: 3.86 min
- EC50 (Trypanosoma brucei [14]): 110 nM
- AUC [16]: 1000 µg·h/mL
- EC50 (Trypanosoma brucei [17]): 110 nM
- Tmax [18]: 30 min
- CLH [20]: 15 mL/min/g
- Cmax [21]: 33 ng/mL
- AUC [23]: 5.7 µg·h/mL
SMILES: Nc1nc(NC2CCCCC2)sc1C(=O)c1c(F)cccc1F
- Activity (Trypanosoma brucei [2]): Active
- Activity [5]: Toxic
- Activity (Trypanosoma brucei [12]): Active
- Activity [15]: Active
- selectivity ratio [19]: 11
- Activity [22]: 100%
- EC50 at 69 h [24]: 1200 nM
